The text below walks through data of ChEMBL document CHEMBL1128732, “Synthesis and anticonvulsant activity of N-benzylpyrrolo[2,3-d]-, -pyrazolo[3,4-d]-, and -triazolo[4,5-d]pyrimidines: imidazole ring-modified analogues of 9-(2-fluorobenzyl)-6-(methylamino)-9H-purine” (J Med Chem, 1995).

Some results are limits rather than exact numbers.

Series [1] relates to Rattus norvegicus. The series can be described thus: The compound was tested for anticonvulsant activity against maximal electroshock-induced seizures after intraperitoneal administration in rats. The class given is functional. The gist of the method: (§1)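 Male Wistar rats (Charles River) challenged with maximal electroshock. ED50 is the dose protecting 50% of animals against the hind limb extensor component, calculated by the Miller–Tainter method. With standard error: at least 12 animals per dose level, four doses per compound. Without standard error: three doses, six animals per point. Some compounds were given as the hydrochloride.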
In general terms: The maximal electroshock test induces tonic seizures with an electrical stimulus.

Series [2] relates to Rattus norvegicus. The series can be described thus: The compound was tested for anticonvulsant activity against maximal electroshock-induced seizures after peroral administration in rats. The class given is functional. In short, it runs like this: as §1
Series [3] is described as follows: pKa value of the compound. The class given is physicochemical.
Series [4] is described as follows: Partition coefficient (logP). The series is classed as physicochemical. The settings on record: octanol/water. The gist of the method:
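Octanol–water partition measured with a carbonate-buffered aqueous phase adjusted to pH 10.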

In the case of `Nc1ncnc2c1cnn2Cc1ccccc1`, the ED50 in the series with Rattus norvegicus [1] (Rattus norvegicus, ip) was more than 25 mg/kg.
For the molecule `CN(C)c1ncnc2c1ccn2Cc1ccccc1F`, the median effective dose (ED50) amounted to 11 mg/kg in the series with Rattus norvegicus [1] and 12 mg/kg with Rattus norvegicus [2].
Turning to `CNc1ncnc2c1cnn2Cc1ccccc1`, the median effective dose (ED50) in the series with Rattus norvegicus [1] (Rattus norvegicus, ip) was 7 mg/kg; in the series with Rattus norvegicus [2] (Rattus norvegicus, po), 15 mg/kg.
For `CNc1ncnc2c1nnn2Cc1ccccc1F`, the 50% effective dose (ED50) in the series on Rattus norvegicus [1] (Rattus norvegicus, ip) worked out at 3 mg/kg; in the series on Rattus norvegicus [2] (Rattus norvegicus, po), 8 mg/kg. For the same molecule, the pKa in series [3] is 2.49. Besides, the logP in series [4] turned out to be 2.05.
With `Nc1ncnc2c1cnn2Cc1ccccc1F`, the ED50 turned out to be 8 mg/kg in the series with Rattus norvegicus [1] (Rattus norvegicus, ip) and 14 mg/kg in the series on Rattus norvegicus [2] (Rattus norvegicus, po).
In the case of `c1ccc(Cn2ccc3c(NC4CC4)ncnc32)cc1`, it took a dose of 36 mg/kg to reach the 50% effect level in the series on Rattus norvegicus [1] (Rattus norvegicus, ip) (ED50).
With `Fc1ccccc1Cn1ccc2c(NC3CC3)ncnc21`, the ED50 in the series on Rattus norvegicus [1] (Rattus norvegicus, ip) was more than 50 mg/kg.
`CNc1ncnc2c1cnn2Cc1ccccc1F`: the median effective dose (ED50) in the series on Rattus norvegicus [1] (Rattus norvegicus, ip) turned out to be 6 mg/kg; with Rattus norvegicus [2] (Rattus norvegicus, po), 8 mg/kg. In series [3], this molecule came in with a pKa of 4.4. Also, the lipophilicity (logP) in series [4] was found to be 1.94.
Taken in the same sequence, the figures for `CNc1ncnc2c1ccn2Cc1ccccc1F` were 6 mg/kg, 12 mg/kg, 5.56 and 2.11.
In the series on Rattus norvegicus [1] (Rattus norvegicus, ip), `Nc1ncnc2c1nnn2Cc1ccccc1F` yielded an ED50 of more than 25 mg/kg.
For `CN(C)c1ncnc2c1ccn2Cc1ccccc1`, in the series on Rattus norvegicus [1], the ED50 is 15 mg/kg.
On to `Nc1ncnc2c1ncn2Cc1ccccc1F`, for which the values for the ED50 in the series on Rattus norvegicus [1] and in the series with Rattus norvegicus [2] were 4.5 mg/kg and 12 mg/kg, respectively.
Taken in the same sequence, the figures for `CNc1ncnc2c1ncn2Cc1ccccc1F` [BW-A78U] were 1.7 mg/kg and 2.5 mg/kg.
In the case of `O=C1NC(=O)C(c2ccccc2)(c2ccccc2)N1` [PHENYTOIN], the median effective dose (ED50) with Rattus norvegicus [1] stood at 10 mg/kg; in the series on Rattus norvegicus [2] it was 20 mg/kg.

Usually ED50 stands for the midpoint of the dose-response relation. A high value points to weaker potency. What is called pKa is the pH at which an ionisable group is half protonated. Low readings indicate a stronger acid or weaker base, high ones a weaker acid or stronger base. For orientation: logP means a log measure of how a compound divides between an organic and an aqueous phase. High values mean a more lipophilic compound, low ones a more hydrophilic compound.
